Experimental data collected from several papers.
Protocols differ between the studies behind these lines.
Effect on: cell growth or viability

Structure (SMILES) | cell line | technique | concentration | time | endpoint | result
Oc1ccc(Nc2nc(-c3ccc(Cl)cc3)cs2)cc1 | A375M | MTS |  | 24 h | IC50 | > 100000 nM
S=C([S][Au-][P+](CCCCCC[P+]([Au-][S]C(=S)n1cccn1)(c1ccccc1)c1ccccc1)(c1ccccc1)c1ccccc1)n1cccn1 | HCC 2998 |  |  |  | GI50 | 759 nM
COc1cccc(Oc2ccccc2NC(=O)CNC(=O)c2cccc3ccccc23)c1 | HCC 2998 | SRB |  | 48 h | GI50 | 1260 nM
COc1cc(-c2cn(-c3ccccc3)nn2)cc(OC)c1OC | CCRF-CEM |  |  | 48 h | CC50 | 34600 nM
Cc1ccc(C)c(COc2cc(NC(=O)c3ccc4c(c3)OCO4)ccc2N(C)S(C)(=O)=O)c1 | HCC 2998 | SRB |  | 48 h | GI50 | 120 nM
O=C1Nc2ccccc2C1=NNc1nnc2n1N=C(c1ccccc1)CS2 | SNB-75 | SRB | 10 µM |  | inhibition | 35%
Cc1cc(C)n(C(=S)[S][Au][PH](CCCCCC[PH]([Au][S]C(=S)n2nc(C)cc2C)(c2ccccc2)c2ccccc2)(c2ccccc2)c2ccccc2)n1 | HCC 2998 |  |  |  | GI50 | 252 nM
COc1ccc(C2=Nn3c(NN=C4C(=O)Nc5ccc(OC)cc54)nnc3SC2)cc1 | UACC-257 | SRB | 10 µM |  | inhibition | 20%
COc1cc(-c2ccc(-c3ccc(C(=N)N)nc3)s2)cc(OC)c1OC | SNB-75 | SRB |  |  | GI50 | 1500 nM
COc1cc(OC)cc(-c2cn(-c3cc(=O)oc4ccc(Br)cc34)nn2)c1 | CCRF-CEM |  |  | 48 h | CC50 | 10500 nM
CC(C)C[C@H](NC(=O)[C@H](Cc1ccccc1)NC(=O)c1cnccn1)B(O)O | OCI-AML-5 | ATP luminescence |  |  | IC50 | 18 nM
COc1ccc(-c2ccc(-c3ccc(C(=N)N)nc3)s2)cc1 | SNB-75 | SRB |  |  | GI50 | 1550 nM
